Laboratory results reported in ChEMBL document CHEMBL4814076, “Discovery of a Potent and Selective Covalent Inhibitor of Bruton's Tyrosine Kinase with Oral Anti-Inflammatory Activity” (ACS Med Chem Lett, 2021).
Active and inactive are the calls of the source. The calls are words filed in the database; no cut-off is given here.

Legend:
[1] = target: T1, Tyrosine-protein kinase BTK (Homo sapiens, UniProt Q06187); assay: Covalent inhibition of recombinant human GST-tagged BTK (2 to 659 end residues) expressed in baculovirus expression system assessed as inhibition constant using NH2-KKKAPFSWYLPEEG as substrate measured every 2 mins for 2 hrs in presence of ATP by microplate reader assay
T1 sequence (Q06187 whole entry): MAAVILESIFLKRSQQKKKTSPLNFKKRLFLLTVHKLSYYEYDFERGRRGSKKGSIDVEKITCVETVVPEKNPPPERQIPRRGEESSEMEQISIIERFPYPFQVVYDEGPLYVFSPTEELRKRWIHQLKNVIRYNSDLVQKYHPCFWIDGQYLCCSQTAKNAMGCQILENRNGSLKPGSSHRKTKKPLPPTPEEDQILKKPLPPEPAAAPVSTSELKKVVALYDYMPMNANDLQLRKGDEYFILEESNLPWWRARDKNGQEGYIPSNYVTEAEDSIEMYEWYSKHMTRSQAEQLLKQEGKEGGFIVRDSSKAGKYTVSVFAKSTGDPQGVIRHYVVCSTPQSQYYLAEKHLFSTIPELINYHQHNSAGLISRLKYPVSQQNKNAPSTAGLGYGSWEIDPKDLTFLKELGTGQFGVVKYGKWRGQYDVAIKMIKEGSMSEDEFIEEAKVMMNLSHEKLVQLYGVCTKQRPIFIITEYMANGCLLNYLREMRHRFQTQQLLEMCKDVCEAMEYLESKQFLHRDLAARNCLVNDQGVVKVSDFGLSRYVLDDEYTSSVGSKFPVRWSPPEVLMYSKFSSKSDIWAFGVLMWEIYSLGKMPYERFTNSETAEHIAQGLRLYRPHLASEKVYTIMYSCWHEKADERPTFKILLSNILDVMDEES

[2] = target: T1, Tyrosine-protein kinase BTK; assay: Covalent inhibition of recombinant human GST-tagged BTK (2 to 659 end residues) expressed in baculovirus expression system assessed as inactivation constant using NH2-KKKAPFSWYLPEEG as substrate measured every 2 mins for 2 hrs in presence of ATP by microplate reader assay
[3] = target: T1, Tyrosine-protein kinase BTK; assay: Covalent inhibition of recombinant human GST-tagged BTK (2 to 659 end residues) expressed in baculovirus expression system assessed as Kinact/Ki ratio using NH2-KKKAPFSWYLPEEG as substrate measured every 2 mins for 2 hrs in presence of ATP by microplate reader assay
[4] = Half life of the compound at 25 degreeC; assay type: physicochemical
[5] = target: Tyrosine-protein kinase BTK (Mus musculus, UniProt P35991); assay: Inhibition of BTK in C57Bl/6 mouse splenocyte assessed as reduction in anti-IgM-induced CD69 expression incubated for 1 hr followed anti-IgM stimulation and measured after overnight by flow cytometry analysis; assay type: tissue-based
Chain of Tyrosine-protein kinase BTK (Mus musculus, UniProt P35991) (P35991 whole entry): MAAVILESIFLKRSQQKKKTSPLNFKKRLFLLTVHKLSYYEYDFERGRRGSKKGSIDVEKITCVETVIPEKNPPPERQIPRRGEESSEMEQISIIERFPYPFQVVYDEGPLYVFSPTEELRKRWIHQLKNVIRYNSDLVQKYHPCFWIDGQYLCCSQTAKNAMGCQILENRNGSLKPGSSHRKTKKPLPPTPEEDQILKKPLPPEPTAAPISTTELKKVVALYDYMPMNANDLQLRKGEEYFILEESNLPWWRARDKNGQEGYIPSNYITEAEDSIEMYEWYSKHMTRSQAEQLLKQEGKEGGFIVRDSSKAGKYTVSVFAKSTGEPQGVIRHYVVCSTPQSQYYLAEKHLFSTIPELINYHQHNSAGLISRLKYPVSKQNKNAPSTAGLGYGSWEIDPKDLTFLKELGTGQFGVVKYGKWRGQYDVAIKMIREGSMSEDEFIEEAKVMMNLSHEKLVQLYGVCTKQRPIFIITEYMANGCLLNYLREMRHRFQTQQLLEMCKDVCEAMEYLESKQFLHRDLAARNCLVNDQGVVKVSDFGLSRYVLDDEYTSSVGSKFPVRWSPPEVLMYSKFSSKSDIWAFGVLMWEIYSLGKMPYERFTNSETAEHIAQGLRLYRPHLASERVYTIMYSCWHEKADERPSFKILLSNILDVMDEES
Method in brief: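 Mouse splenocytes stimulated with anti-IgM. CD69 expression measured as the read-out.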

[6] = Inhibition of BTK in Wistar rat whole blood assessed as reduction in anti-IgD-induced B220/CD86+ expression incubated for 1 hr followed anti-IgD stimulation and measured after overnight by flow cytometry analysis; assay type: tissue-based
Method in brief: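 B-cell activation induced by anti-IgD in rat whole blood, read as B220+CD86+ cells.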

[7] = Half life in human pooled liver microsomes at 1 uM measured up to 60 mins in presence of NADPH by LC-MS/MS analysis; assay type: ADME, Microsome
[8] = target: T1, Tyrosine-protein kinase BTK; assay: Binding affinity to recombinant unphosphorylated human GST-tagged BTK kinase domain (389 to 659 residues) expressed in insect cells incubated for 1 hr by Lanthascreen assay
[9] = target: T1, Tyrosine-protein kinase BTK; assay: Time dependent inhibition of recombinant human GST-tagged BTK (2 to 659 end residues) expressed in baculovirus expression system using NH2-KKKAPFSWYLPEEG as substrate measured every 2 mins for 2 hrs in presence of ATP by microplate reader assay

Compound: C=CC(=O)N1CCC[C@@H](NC(=O)c2sc3nccc4c3c2NC(=O)N4c2ccc(Oc3ccccc3)cc2C(F)(F)F)C1
- Ki [1]: 1850 nM
- Kinact [2]: 0.000177 s⁻¹
- Ratio [3]: 95.7 M⁻¹ s⁻¹

Compound: O=C(N[C@@H]1CCCNC1)c1sc2nccc3c2c1NC(=O)N3c1ccc(Oc2ccccc2)cc1F
- half-life [4]: 46 h

Compound: C=CC(=O)C[C@@H]1CC[C@@H](NC(=O)c2sc3nccc4c3c2NC(=O)N4c2ccc(Oc3ccccc3)cc2C)C1
- Ki [1]: 11.7 nM
- IC50 [5]: 7.9 nM
- IC50 ([6]; Rattus norvegicus, Blood, 1 h): 130 nM

Compound: C=CC(=O)N1CCC[C@@H](NC(=O)c2sc3nccc4c3c2NC(=O)N4c2ccc(Oc3ccccc3)cc2C)C1 (stereo in doubt; 17)
- Ki [1]: 4.81 nM
- IC50 [5]: 19 nM
- half-life at 1 µM [7]: < 4 min
- IC50 [6]: 140 nM

Compound: CCC(=O)N1CCC[C@@H](NC(=O)c2sc3nccc4c3c2NC(=O)N4c2ccc(OC(C)C)cc2)C1
- IC50 [8]: 6600 nM

Compound: C=CC(=O)N[C@H]1CCC[C@H]1NC(=O)c1sc2nccc3c2c1NC(=O)N3c1ccc(Oc2ccccc2)cc1C
- Ki [1]: 14.8 nM
- IC50 [5]: 80 nM
- Kinact [2]: 0.000257 s⁻¹
- Ratio [3]: 17400 M⁻¹ s⁻¹
- IC50 ([6]; Rattus norvegicus, Blood, 1 h): 100 nM

Compound: C=CC(=O)N1CCC[C@@H](NC(=O)c2sc3nccc4c3c2NC(=O)N4c2ccc(Oc3ccccc3)cc2F)C1
- Ki [1]: 9.2 nM
- IC50 [5]: 20 nM
- IC50 ([6]; Rattus norvegicus, Blood, 1 h): 180 nM

Compound: C=CC(=O)N1CCC[C@@H](NC(=O)c2sc3nccc4c3c2NC(=O)N4c2ccccc2)C1
- Ki [1]: 6420 nM
- Kinact [2]: 0.000807 s⁻¹
- Ratio [3]: 126 M⁻¹ s⁻¹

Compound: C=CC(=O)N1CCC[C@@H](NC(=O)c2sc3nccc4c3c2NC(=O)N4c2ccc(OC(C)C)cc2C)C1
- Ki [1]: 337 nM
- IC50 [5]: 42 nM
- IC50 ([6]; Rattus norvegicus, Blood, 1 h): 460 nM

Compound: C=CC(=O)N1CCC[C@@H](NC(=O)c2sc3nccc4c3c2NC(=O)N4c2ccc(Oc3ccccc3)cc2Cl)C1
- Ki [1]: 12.3 nM
- IC50 [5]: 13 nM
- IC50 ([6]; Rattus norvegicus, Blood, 1 h): 220 nM

Compound: C=CC(=O)NCCNC(=O)c1sc2nccc3c2c1NC(=O)N3c1ccc(Oc2ccccc2)cc1C
- Ki [1]: 51.9 nM
- IC50 [5]: 7.6 nM
- IC50 ([6]; Rattus norvegicus, Blood, 1 h): 210 nM

Compound: C=CC(=O)N1CCC[C@@H](NC(=O)c2sc3nccc4c3c2NC(=O)N4c2ccc(OC(C)C)cc2)C1
- Ki [1]: 4220 nM
- Kinact [2]: 0.000256 s⁻¹
- IC50 [8]: 120 nM
- Ratio [3]: 60.7 M⁻¹ s⁻¹
- inhibition [9]: Active

Compound: C=CC(=O)N1CCC[C@@H](NC(=O)c2sc3nccc4c3c2NC(=O)N4c2ccc(Oc3ccccc3)cc2C)C1 (stereo in doubt; 16)
- Ki [1]: 150 nM
- IC50 [5]: 400 nM
- IC50 [6]: 2450 nM

Compound: CC(C)Oc1ccc(N2C(=O)Nc3c(C(=O)N[C@@H]4CCCNC4)sc4nccc2c34)cc1
- IC50 [8]: 3500 nM

Compound: C=CC(=O)N1CC(NC(=O)c2sc3nccc4c3c2NC(=O)N4c2ccc(Oc3ccccc3)cc2C)C1
- Ki [1]: 141 nM
- IC50 [5]: 130 nM
- IC50 ([6]; Rattus norvegicus, Blood, 1 h): 1740 nM

Compound: C=CC(=O)N1CC[C@H](NC(=O)c2sc3nccc4c3c2NC(=O)N4c2ccc(Oc3ccccc3)cc2C)C1
- Ki [1]: 217 nM
- IC50 [5]: 30 nM
- IC50 ([6]; Rattus norvegicus, Blood, 1 h): 640 nM

Compound: C=CC(=O)N1CCC[C@@H](NC(=O)c2sc3nccc4c3c2NC(=O)N4c2ccccc2C)C1
- Ki [1]: 1580 nM
- Kinact [2]: 0.000573 s⁻¹
- Ratio [3]: 363 M⁻¹ s⁻¹

Compound: C=CC(=O)N1CCC[C@@H](NC(=O)c2sc3nccc4c3c2NC(=O)N4c2cc(OC(C)C)ccc2C)C1
- Ki [1]: 3290 nM
- Kinact [2]: 0.000222 s⁻¹
- Ratio [3]: 67.5 M⁻¹ s⁻¹
